From PubChem
The list is not random: actives were taken first. Their share in the collection is about 3.9%.
Jurkat NFkB inh = inhibitors of induced NF-kB luciferase reporter, primary screen, TCR NF-kB activation inhibitor project, cell-based, luminescence, uHTS; Jurkat, PMA/ionomycin-induced NF-kB luciferase reporter; inhibition, % at 4 µM; actives 0.53% (n = 330,000); in the data active means inhibition above about 50%
697 NFkB inh = inhibitors of PMA/ionomycin-induced NF-kB reporter, 697 cells, primary screen, B-cell NF-kB inhibitor project, cell-based, luminescence, uHTS | 697 B-cell NF-kB luciferase reporter, 16 h | inhibition, % at 4 µM | actives 0.33% (n = 330,000) | AID 435022, 2010; in the data active means inhibition above about 35%
Gli-Sufu block = Gli-Sufu pathway antagonists, primary screen, luciferase luminescence, Sufu-KO-LIGHT cells, uHTS; Sufu-KO-LIGHT fibroblasts, Gli luciferase reporter luminescence; inhibition, % at 5 µM; actives 0.74% (n = 340,000); AID 588413, 2011;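 active means inhibition above about 55%, limit read from the data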;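 further: 0% = DMSO-treated cells and 100% = wells with medium but no cells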
UPR XBP1 act = activators of adaptive XBP1 UPR arm, primary screen, cell-based, CHO-XBP1 luciferase reporter, luminescence, uHTS. activation, % at 20 µM. IRE1-XBP1 UPR activation; percent of tunicamycin response, DMSO as zero. AID 463104, 2010. actives 0.33% (n = 330,000);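 active means versus positive control, 20 µM dose yields 30% or more activation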;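 further: 100% = tunicamycin at 10 µg/mL and 0% = DMSO only wells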
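Signal: luciferase luminescence; Assay system: CHO-XBP1 luciferase reporter cells; Amount: one thousand reporter cells per well; Dosing: 20 µM single concentration, DMSO 1%; Benchmarks: high control tunicamycin 10 µg/mL final, low control DMSO vehicle only; Schedule: 6 h compound exposure at 37 °C, 5% CO2; Evaluation: percent activation relative to tunicamycin reference.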
CHOP inhibitor = inhibitors of CHOP promoter induction, primary screen, cell-based, unfolded protein response, luciferase reporter. CHO-K1 CHOP-promoter luciferase, tunicamycin-induced, 15-18 h. inhibition, % at 10 µM. actives 3.8% (n = 220,000);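 active means compounds that reduced the stress-induced luciferase reporter signal by more than about 70% of percent inhibition, limit read from the data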;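 further: 0% = tunicamycin plus vehicle and 100% = wells without tunicamycin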
CHOP UPR activ = activators of apoptotic CHOP UPR arm, primary screen, cell-based, CHO-CHOP luciferase reporter, luminescence, uHTS | activation, % at 10 µM | actives 0.34% (n = 330,000) | AID 449763, 2010 | UPR activation; percent of tunicamycin response over DMSO baseline;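 active means at 10 µM dose, activation of 40% or more, normalized to positive control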;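 further: 100% = tunicamycin at 10 µg/mL and 0% = DMSO alone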
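Assay system: CHO cells with stable CHOP pathway luciferase reporter; Buffer or medium: F12 plus 10% serum; Times: 16-18 h cell attachment, then 6 h compound exposure, 37 °C; Signal: luciferase luminescence; Read-out basis: percent activation relative to tunicamycin control; Control set: tunicamycin high control, DMSO low control.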
CHOP confirm = retest of CHOP induction inhibitors, confirmation, cell-based | shares compounds with CHOP inhibitor | CHO-CHOP promoter luciferase reporter, tunicamycin-induced, luminescence | inhibition, % at 10 µM | actives 45% (n = 2,100) | AID 504437, 2011;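 active means mean of three repeat readings of reporter signal inhibition above a set limit, cut at about 70% in these data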;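 further: 0% = tunicamycin plus vehicle and 100% = wells lacking tunicamycin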
* = called active by the depositor; x = no result given.

SMILES	Jurkat NFkB inh	697 NFkB inh	Gli-Sufu block	UPR XBP1 act	CHOP inhibitor	CHOP UPR activ	CHOP confirm
CC(=O)NC12CC3CC(C1)CC(C(=O)Oc1ccc(N(C)S(=O)(=O)c4cc(C)ccc4C)cc1)(C3)C2	3	-21	-4	0	x	1	x
CCn1c(O)c(/C=C2\C=NN=C2c2ccccc2)sc1=S	20	3	4	-1	98*	1	14
CCCn1c(N/N=C(C)\C=C\c2ccccc2)nc2c1c(=O)[nH]c(=O)n2C	-8	13	x	1	103*	1	-31
CC1=CC(C)(C)n2c(O)c(N=N)c3c(C)c(C)cc1c32	-1	0	-10	0	98*	3	10
CCN(CC)C1CCN(C(=O)c2ccc3nc(Cc4ccc(OC)cc4)oc3c2)C1 (configuration not stated)	-12	-1	7	-5	x	-2	x
Cc1ccc(NC(=O)c2nc[nH]c2C(=O)N2CCc3ccccc3C2)cc1	7	11	2	-4	x	4	x
Cc1cccc(C(=O)NC(=S)NNC(=O)c2ccc(Cl)cc2)c1	x	x	-2	x	107*	x	53
CCC(C)NC(=O)CSc1ccc(S(=O)(=O)N(C)C2CCCCC2)cn1 (configuration not stated)	0	6	3	-1	x	0	x
CC(C)(C)NC(=O)c1ccc(NC(=O)c2ccccc2-c2ccccc2C(=O)O)cc1	-7	12	5	-1	x	0	x
CCN(CC)c1ccc(/C=N/NC(=S)NCc2ccccc2)c(O)c1	8	-4	19	-2	100*	-1	-66
CCc1cc(C(=O)N2CCN(S(=O)(=O)c3ccc(Cl)cc3)CC2)sc1C	6	18	6	-3	x	-1	x
CCOc1ccc(NC2=C(Cl)C(=O)N(Cc3ccccc3)C2=O)cc1	16	-40	11	-1	105*	0	22
CC(OC(=O)c1oc2ccccc2c1CSC1CCCCC1)C(=O)NC(N)=O (configuration not stated)	-5	-6	2	2	101*	5	36
CN(CC1CCCO1)S(=O)(=O)c1ccc(C(=O)Nc2ccc3c(c2)OCO3)cc1 (configuration not stated)	5	5	-7	3	12	1	x
Cc1ccc(-c2nnc3ccc(SCC(=O)N4CCCc5ccccc54)nn23)cc1	7	-17	16	-1	59	3	x
Cc1cccc(C)c1OCC(=O)Nc1ccc2c(c1)C(=O)NC2=O	0	-3	1	-3	x	-2	x
NS(=O)(=O)c1ccc2nc(NC(=O)c3ccc(Br)o3)sc2c1	-19	-34	-27	0	-55	6	x
Clc1nc(Nc2ccc(N3CCOCC3)cc2)c2ccccc2n1	4	6	1	2	16	0	x
Nc1c(C(=O)Nc2ccccc2)c2nc3ccccc3nc2n1CCCN1CCOCC1	5	13	3	1	100*	4	39
Cc1ccn2cc(-c3cc4ccccc4oc3=O)nc2c1	x	x	-73	x	105*	x	88*
COC(=O)C(Nc1ccccc1Cl)(c1cc(C)c(O)c(C)c1)C(F)(F)F (configuration not stated)	25	26	5	-1	109*	1	97*
CC(C)(C)c1ccc(OCC(O)CN(CCO)CC(O)Cn2ccc3ccccc32)cc1 (configuration not stated)	3	-9	23	-3	103*	-2	4
C(=N\Nc1nc(-c2cccnc2)nc2ccccc12)/c1ccccc1	-16	-25	1	1	-6	5	x
O=C1C=CC(=O)N1c1ccc(OC(F)F)cc1	x	x	-14	x	107*	x	-8
O=c1c2sc(-c3ccccc3)cc2nc2n1CCC2	-63	-142	-47	-4	14	-5	x
SMILES	Jurkat NFkB inh	697 NFkB inh	Gli-Sufu block	UPR XBP1 act	CHOP inhibitor	CHOP UPR activ	CHOP confirm
O=[N+]([O-])c1ccc(Cl)c(CN2CCN(c3ncccn3)CC2)c1	-1	-11	1	-2	x	2	x
COCCn1c(=NC(=O)CCS(=O)(=O)c2ccccc2)sc2cc(C)ccc21	5	-8	8	-2	x	0	x
CN(C(=O)c1cnccn1)c1c(N)n(Cc2ccccc2)c(=O)[nH]c1=O	3	-8	-12	1	x	0	x
Cc1ccc(Cn2nc3c(cc2=O)CCc2ccccc2-3)cc1	21	15	-9	4	32	0	x
Cc1ccc(NC(=O)Nc2cc(Cl)ccc2C2COC(=O)C2=N)cc1 (configuration not stated)	10	20	11	-1	101*	2	62
FC(F)(F)c1cccc(NC(=S)Nc2ccc(Cl)cc2Cl)c1	-15	-11	16	-4	105*	1	101*
COc1ccc2sc(-c3ccc(N(C)C)cc3)c(-c3cnc(OC)nc3)c2c1	-71	-41	-3	0	x	7	x
CCCCC1=CC2=C(c3ccco3)C(=O)C(C)(OC(=O)c3ccc(OC)cc3)C(=O)C2=CN1C1CCCCC1 (configuration not stated)	10	14	-3	0	101*	0	6
CCOC(=O)c1ccc(NC(=O)CCc2nc(-c3cccc(C)c3)no2)cc1	-8	3	-8	2	98*	-1	45
N#CCCN(C(=O)COC(=O)c1cc(S(=O)(=O)N2CCOCC2)ccc1Cl)c1ccc(F)cc1	0	5	5	-2	x	2	x
Nc1cccc(Nc2nc(OC(C(F)(F)F)C(F)(F)F)nc(OC(C(F)(F)F)C(F)(F)F)n2)c1	-6	14	-7	3	100*	-2	117*
CCOc1cc(C2c3c(oc4ccccc4c3=O)C(=O)N2c2nccs2)ccc1O (configuration not stated)	-1	6	1	3	104*	-1	-1
CC(C)(C)c1ccc(C(=O)NCC(=O)N2CCCCCC2)cc1	-5	6	-11	4	x	4	x
